From PubChem BioAssay
UCH37 inh – human UCH37 deubiquitinating enzyme inhibition | purified proteasome/UCH37, Ub-AMC cleavage fluorescence | 330,000 compounds, 0.33% hits | inhibition, % (test concentration not listed) | Q9Y5K5;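 active means mean inhibition over replicate wells above about 20%, limit read from the data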;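 further: 0% = compound-free wells with enzyme and 100% = wells lacking proteasome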
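Material: Human UCH37 enzyme supplied as purified proteasome complex | Schedule: 30 min compound-proteasome preincubation then 25 min substrate reaction, room temperature | Detection: AMC fluorescence from Ub-AMC cleavage, excitation 355 nm, emission 460 nm | Benchmarks: Wells without proteasome as full block, compound-free enzyme plus substrate as uninhibited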
SENP1 inh – inhibitors of human SENP1 SUMO protease catalytic domain. 360,000 compounds, 0.21% hits. inhibition, % at 10 µM. recombinant SENP1 catalytic domain, CyPet-SUMO1-YPet FRET cleavage. AID 624204;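 active means inhibition at least 30% at 10 µM, raw YFP signal under a set limit, fluorescence ratio 0.5 to 1.5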;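 further: 0% = enzyme with DMSO and 100% = no enzyme wells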
Target sequence (Q9P0U3 419-644 limits assumed): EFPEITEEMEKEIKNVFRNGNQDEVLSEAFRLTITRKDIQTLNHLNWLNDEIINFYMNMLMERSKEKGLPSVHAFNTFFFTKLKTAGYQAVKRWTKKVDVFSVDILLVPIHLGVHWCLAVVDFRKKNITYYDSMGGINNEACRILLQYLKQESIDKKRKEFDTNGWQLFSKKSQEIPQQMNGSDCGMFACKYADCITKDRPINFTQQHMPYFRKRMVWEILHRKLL
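Controls: no-enzyme wells low, DMSO-plus-enzyme wells high control. Test system: human recombinant His6-tagged SENP1 catalytic domain enzyme. Reagent: SFCypet-SUMO1-SFYpet FRET protein substrate, 25 nM final. Doses: one dose per compound, 10 µM, 0.5% DMSO. Detection: FRET, CFP and YFP emission. Timing: 50 min reaction at room temperature.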
NR3A LBD binder – NR3A (human) ligand-binding domain modulation | 340,000 compounds, 2.5% hits | Tm shift relative to glycine control, % at 25 µM | NR3A LBD differential scanning fluorimetry, Tm shift; 0% = protein alone, 100% = glycine-bound protein;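 active means melting temperature shift of at least 10% of the positive control shift, at one fixed dose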
ATG4B inhibitor – ATG4B (human) cysteine protease inhibition | Q9Y4P1 | ATG4B cleavage of LC3-PLA2, NBD-HPC fluorescence, 1 h | inhibition, % at 8.33 µM | 340,000 compounds, 0.51% hits | AID 504462; in the data active means inhibition above about 40%
Target sequence (Q9Y4P1 whole entry, looked up): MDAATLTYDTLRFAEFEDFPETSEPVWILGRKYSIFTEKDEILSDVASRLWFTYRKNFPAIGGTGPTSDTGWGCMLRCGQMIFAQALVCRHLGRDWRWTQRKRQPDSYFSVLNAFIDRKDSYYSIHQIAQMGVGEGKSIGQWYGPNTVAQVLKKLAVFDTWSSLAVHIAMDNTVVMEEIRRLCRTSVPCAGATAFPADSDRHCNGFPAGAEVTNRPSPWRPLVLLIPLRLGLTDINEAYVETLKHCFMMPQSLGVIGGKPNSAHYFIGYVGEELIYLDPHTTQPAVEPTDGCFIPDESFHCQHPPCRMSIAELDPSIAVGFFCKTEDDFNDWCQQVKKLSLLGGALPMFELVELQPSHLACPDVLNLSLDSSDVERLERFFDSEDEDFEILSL
NadD block – inhibitors of Staphylococcus aureus NadD | purified NadD enzyme, colorimetric absorbance read-out | inhibition, % at 20 µM | 360,000 compounds, 0.78% hits | AID 602399; in the data active means inhibition above about 26%
UCH37 reconfirm – reconfirmed inhibitor of human deubiquitinase UCH37. AID 624100. shares compounds with UCH37 inh. inhibition, % at 20 µM. Proteasome-bound UCH37, Ub-AMC cleavage fluorescence. 480 compounds, 27% hits;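 active means average inhibition over replicates above about 50%, so the earlier screening hit is confirmed, limit read from the data; inactive means the rest, counted as false positives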;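 further: based on cleavage rate fitted by regression over a 30 min kinetic read; 0% = proteasome plus Ub-AMC and 100% = Ub-AMC without proteasome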
NadD conf – confirmation of Staphylococcus aureus NadD inhibitors; shares compounds with NadD block; AID 624309; purified S. aureus NadD, colorimetric enzyme assay; 2,000 compounds, 13% hits; inhibition, % at 20 µM; in the data active means inhibition mostly above about 42%, no sharp cut-off; inactive means mostly below about 42%
Active calls of the source: *; . = not tested or not shown. Shown are actives, neighbours in structure and some others; about 3.6% of the full set was active somewhere.

SMILES	UCH37 inh	SENP1 inh	NR3A LBD binder	ATG4B inhibitor	NadD block	UCH37 reconfirm	NadD conf
O=C1OC(c2ccc3ccccc3c2O)(c2ccc3ccccc3c2O)c2ccccc21	25.7*	-7.8	-11.6	-2.5	41.1*	-35.9	81.8*
CC1=NN(c2ccccc2)C(c2ccco2)C1 (configuration not stated)	2.6	-4.1	-1.0	-0.4	1.9	.	.
CCNC(=S)N(Cc1cc2cccc(C)c2[nH]c1=O)C1CCCC1	-0.5	1.9	5.6	0.7	1.3	.	.
CC(=NNC(N)=S)C1=CCC2C3CC[C@H]4CC(O)CC[C@]4(C)C3CC[C@]12C (some centres not stated)	2.6	.	.	.	.	.	.
CN(Cc1ccccc1)C(=O)c1[nH]cnc1C(=O)Nc1ccc(Cl)cc1	3.7	2.8	-4.0	-0.2	2.1	.	.
Cc1cccc(OCCOC(=O)C2CCN(S(=O)(=O)c3ccc(C)c(C)c3)CC2)c1	4.0	1.5	8.7	6.2	-0.4	.	.
CC(=O)NN=Cc1cc(C)n(-c2ccc(Br)cc2)c1C	4.9	.	.	.	.	.	.
C[C@@H]1CN([C@@H](C)CO)C(=O)c2cc(C#CC3CCCCC3)cnc2O[C@@H]1CN(C)S(=O)(=O)c1ccc(F)cc1	.	-0.1	.	.	75.4*	.	33.1
O=C(Cc1ccccc1)ON=C1CCCc2ccccc21	1.3	.	.	.	.	.	.
Cc1ccccc1NC(=O)CSCC(=O)Nc1ccccc1C	1.8	-0.4	-0.3	-1.3	2.3	.	.
CN(C)c1ccc(C=NNC(=O)c2ccc3c(c2)OCCO3)cc1	-8.6	.	.	.	.	.	.
Cc1ccc(NC(=O)CN2C(=O)S/C(=C/c3ccc(O)c([N+](=O)[O-])c3)C2=O)cc1C	28.2*	2.3	6.5	29.2	34.8*	48.3	33.8
Clc1nnc(NN=Cc2ccccc2)c2ccccc12	3.2	.	.	.	.	.	.
CCC(=O)N(CC)C1=C(O)c2ccccc2C(=O)C1=O	37.0*	-5.5	-0.9	1.4	-0.2	9.0	.
COc1cc(C(C)=NNC(=O)C(O)(c2ccccc2)c2ccccc2)ccc1O	1.5	.	.	.	.	.	.
CC(C)c1ccc(C=Nn2c(-c3ccccc3)n[nH]c2=S)cc1	2.9	.	.	.	.	.	.
Cc1cc2ccccc2c(=O)n1CC(=O)NCCC1=CCCCC1	55.2*	-2.5	-0.3	-5.3	0.6	66.5*	.
CC(C)c1ccc(S(=O)(=O)N=C2C=C(Sc3ncn[nH]3)C(=O)c3ccccc32)cc1	67.2*	.	.	.	.	61.6*	.
Cn1cc(/C=C/c2cc[n+](C)cc2)c2cc(F)ccc21	28.0*	-22.8	-4.3	-0.4	14.7	34.5	.
Cc1cccc(C(=O)NN=Cc2ccc3c(c2)OCO3)n1	4.7	.	.	.	.	.	.
NC(=NOC(=O)c1cccc(Br)c1)c1ccc([N+](=O)[O-])cc1	1.1	.	.	.	.	.	.
COc1cc(C#Cc2c(-c3cncn3C)n(C)c3ccc(-c4ccc5[nH]ccc5c4)cc23)cc(OC)c1	-37.4	-1.0	1.6	10.8	35.0*	.	36.1
O=[N+]([O-])c1ccc(N=Nc2ccc(O)cc2O)cc1	25.4*	3.0	0.0	12.2	-3.6	45.8	.
CCOc1ccc(OCc2ccc(C(=O)NC(C)(C)C)o2)cc1	1.8	0.7	0.4	-2.8	-3.2	.	.
O=C(Nc1ccc(F)cc1)Nc1ccc([N+](=O)[O-])cn1	-1.4	26.2	-2.0	1.1	-3.3	.	.
SMILES	UCH37 inh	SENP1 inh	NR3A LBD binder	ATG4B inhibitor	NadD block	UCH37 reconfirm	NadD conf
C[C@@H]1CCCCO[C@H](CN(C)S(=O)(=O)c2ccc(F)cc2)[C@@H](C)CN([C@H](C)CO)C(=O)c2cc(NC(=O)Nc3ccc(C(F)(F)F)cc3)ccc2O1	.	-1.4	.	.	35.0*	.	-2.5
Cc1ccc(C(=O)Nc2ccc(S(=O)(=O)N3CCOCC3)cc2)cc1	5.3	1.8	7.5	-1.8	-4.2	.	.
Clc1ccc(C2=NNC(=NCC3CCCO3)SC2)cc1 (configuration not stated)	51.2*	-0.1	-2.4	1.3	0.1	4.0	.
O=C(N/N=C/c1ccc2c(c1)OCO2)c1cc(-c2ccccc2Cl)nc2ccccc12	.	2.5	4.6	6.5	-2.1	.	.
Cc1ccc(C)c(-c2nc3ccc(N)cc3[nH]2)c1	-465.6	-19.5	3.4	-3.4	7.0	.	.
NS(=O)(=O)c1ccc(N=Nc2c[nH]c(=O)c(O)c2)cc1	32.9*	-22.6	1.4	-2.0	1.4	39.7	.
CCN1/C(=C/C=C/C=C/C=C/c2sc3ccccc3[n+]2CC)Sc2ccccc21	54.0*	-20.6	-1.2	36.7	39.7*	69.4*	79.0*
CCOc1ccc(CCN2C(=S)N([C@@H](Cc3ccc(O)cc3)CN3CCCC3CN3C(=S)NC[C@@H]3Cc3ccc(O)cc3)C[C@@H]2CC(C)C)cc1 (some centres not stated)	.	0.7	13.2*	.	43.2*	.	38.5
O=C(NC(=S)N1CCN(c2nc(-c3ccccc3)cs2)CC1)c1cncc(Br)c1	2.6	-4.7	-18.6	0.8	35.0*	.	23.2
CCOC(=O)C1=C(C)N=c2s/c(=C\c3ccc(O)c([N+](=O)[O-])c3)c(=O)n2C1c1ccccc1OC (configuration not stated)	.	22.3	0.3	4.9	37.7*	.	5.4
Cc1cc(NC(=O)Nc2ccccc2F)ccc1Br	38.3*	1.5	25.8*	-2.2	-3.5	16.8	.
CNC(=O)c1ccc(-c2ccc(F)cc2)s1	-25.7	1.2	-46.0	-2.4	-1.5	.	.
Cc1nc(SCC(=O)c2cc3ccccc3oc2=O)c(C#N)c(-c2ccccc2)c1C(=O)Nc1ccccc1	-13.6	-8.5	0.2	-5.8	28.4*	.	-5.9
C=CCON=C(C)c1c(O)c(CC)c(-c2ccccc2)n(-c2ccccc2)c1=O	-0.6	.	.	.	.	.	.
c1ccc2cc(-c3cc4ccccn4c3)ccc2c1	-8.3	-10.3	-3.9	1.3	34.9*	.	16.1
Cc1ccc(OCC(=O)NN=Cc2cccnc2)cc1	3.4	.	.	.	.	.	.
CC(=NNC(=O)c1ccccc1)c1cccc(Br)c1	-0.8	.	.	.	.	.	.
